T cell HTS: modulators of CD8 T cell-vesicle binding, primary screen, mouse 2C CD8+ T cells, flow cytometry; 2C CD8+ T cell-vesicle binding; hits give low values; response (vesicle binding), % at 7 µM; actives 0.068% (n = 330,000);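 active means response, share of CD8 T cells binding vesicles, and their 90th percentile fluorescence all below set limits, cut at about 80% in these data, passing the limit was not always enough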;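 further: values below 100% mean blocked vesicle binding to the CD8+ T cells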
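Also added: QL9-peptide-loaded Drosophila micro-vesicles bearing Ld, ICAM-1 and B7-1; Test system: purified 2C TCR transgenic mouse naive CD8+ T cells; Measured by: cytometric PE anti-B7-1 and Alexa647 anti-CD8 signals after 1% paraformaldehyde fixation; Timing: binding step 1.5 h, 37 °C, antibody labelling 20 min, ice.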
MEX-5 binding: MEX-5 zinc finger RNA-binding disruptors – biochemical, C. elegans, fluorescence polarization, MLPCN library, primary screen | actives 0.38% (n = 300,000) | activity score (negative = inhibition of binding), % at 10 µM | Zinc finger protein mex-5 (Caenorhabditis elegans), Q9XUB2 | MEX-5/FITC-TCR2 RNA binding; hits give low values;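 active means inhibition past about -25% in most replicates, and total fluorescence under double the plate's negative control median, limit read from the data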
Target sequence (Q9XUB2 whole entry, looked up): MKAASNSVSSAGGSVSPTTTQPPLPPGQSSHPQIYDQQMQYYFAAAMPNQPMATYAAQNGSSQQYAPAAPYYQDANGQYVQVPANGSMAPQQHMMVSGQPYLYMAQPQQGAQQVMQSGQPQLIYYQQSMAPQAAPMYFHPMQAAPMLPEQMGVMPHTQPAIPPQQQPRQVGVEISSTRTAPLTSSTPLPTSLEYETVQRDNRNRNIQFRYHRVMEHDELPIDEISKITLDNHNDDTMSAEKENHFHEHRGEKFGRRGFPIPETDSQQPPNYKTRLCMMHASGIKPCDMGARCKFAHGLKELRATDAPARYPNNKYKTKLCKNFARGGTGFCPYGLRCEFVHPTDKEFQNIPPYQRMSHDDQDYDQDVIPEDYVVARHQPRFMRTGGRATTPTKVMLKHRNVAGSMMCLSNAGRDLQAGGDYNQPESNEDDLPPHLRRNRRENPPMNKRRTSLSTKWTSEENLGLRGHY
EBV gp42 block: Epstein-Barr virus gp42 inhibitors, primary screen, biochemical, uHTS, fluorescence polarization; actives 0.42% (n = 220,000); Fluorescence polarization binding assay, mP read-out; Glycoprotein 42 (Epstein-Barr virus (strain AG876)), Q1HVG2; inhibition, % (tested at 21.74 µM); in the data active means inhibition above about 50%
Target sequence (Q1HVG2 whole entry, looked up): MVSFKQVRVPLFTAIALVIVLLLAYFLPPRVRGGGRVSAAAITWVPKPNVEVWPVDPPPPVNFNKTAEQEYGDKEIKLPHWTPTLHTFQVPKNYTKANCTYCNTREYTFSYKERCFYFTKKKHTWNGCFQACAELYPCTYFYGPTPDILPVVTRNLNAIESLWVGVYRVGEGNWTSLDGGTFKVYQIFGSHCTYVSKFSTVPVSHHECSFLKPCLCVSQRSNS
C-LANA FP: inhibitors of KSHV C-LANA binding to DNA, primary screen, biochemical, fluorescence polarization, FAM-LBS DNA, MBP-C-LANA, single point; inhibition, % at 9 µM; AID 504423, 2011; Kaposi's sarcoma herpesvirus LANA C-terminal domain (residues 932-1162) DNA binding; actives 0.078% (n = 340,000);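 active means highest replicate inhibition at or above 60% at 9 µM, even if other replicates fall short; inactive means all replicates below 60% inhibition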
GRK2 inh: compounds blocking aptamer binding on GRK2 – biochemical, human GRK2, bead flow cytometry, HTS, primary screen. Beta-adrenergic receptor kinase 1 (Homo sapiens), P25098. FAM-aptamer displacement from GRK2. inhibition of aptamer binding, % at 10 µM. actives 0.59% (n = 330,000);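 active means inhibition of aptamer binding above 40%, roughly 3 SD of noise, on plates passing a quality check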;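 further: median bead fluorescence of bound FAM aptamer so fluorescent compounds give negative values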
Keap1 Nrf2 FP: Keap1-Nrf2 protein-protein interaction inhibitors, primary screen, biochemical, fluorescence polarization, single point. actives 0.15% (n = 340,000). inhibition, % at 9.4 µM. Kelch-like ECH-associated protein 1 (Homo sapiens), Q14145. AID 504523, 2011. Keap1 Kelch-Nrf2 peptide fluorescence polarization, 1536-well; in the data active means inhibition above about 12%;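 further: human Keap1 Kelch domain with fluorescein labeled Nrf2 9mer peptide probe; higher means more block of Keap1 binding to Nrf2 peptide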
Hits are given with their value. The list is not random: actives were taken first. Their share in the collection is about 1.3%.

Results for O=c1c2ccccc2c(C=Nc2cccc(O)c2)c(O)n1-c1ccc2c(c1)OCO2 ?
T cell HTS: inactive; MEX-5 binding: inactive; EBV gp42 block: 51; C-LANA FP: inactive; GRK2 inh: inactive; Keap1 Nrf2 FP: inactive

Results for COc1ccc2sc(-c3ccccc3OC)c(C#CC(C)(C)O)c2c1 ?
T cell HTS: inactive; C-LANA FP: 69.7; GRK2 inh: inactive; Keap1 Nrf2 FP: inactive

What do the screens show for `CC(C)(CNC(=O)c1cc2c(s1)CCCC2)N1CCOCC1`?
T cell HTS: 68; MEX-5 binding: inactive; C-LANA FP: inactive; GRK2 inh: inactive; Keap1 Nrf2 FP: inactive

Results for O=C(Nc1nc2c(s1)CN(Cc1ccccc1)CC2)c1cccc(S(=O)(=O)N2CCc3ccccc32)c1 ?
T cell HTS: inactive; MEX-5 binding: inactive; EBV gp42 block: 111; C-LANA FP: inactive; GRK2 inh: inactive; Keap1 Nrf2 FP: inactive

How did O=C1NC(=S)SC1=Cc1ccccc1Cl do in these assays?
C-LANA FP: inactive; Keap1 Nrf2 FP: inactive

Results for O=c1[nH]c(C(Cl)Cl)nc2sc3c(c12)CCN(Cc1ccccc1)C3 ?
T cell HTS: inactive; MEX-5 binding: inactive; EBV gp42 block: 56.2; C-LANA FP: inactive; GRK2 inh: inactive; Keap1 Nrf2 FP: inactive

What do the screens show for `CCC(CC)=N/N=C/c1c(O)n(CC)c2cc(C3=NNC(=O)CC3)ccc12`?
T cell HTS: inactive; MEX-5 binding: inactive; EBV gp42 block: inactive; C-LANA FP: inactive; GRK2 inh: inactive; Keap1 Nrf2 FP: inactive

How did Cc1cc(=O)oc2c(C)c(OCC(=O)NCc3ccccn3)ccc12 do in these assays?
T cell HTS: inactive; C-LANA FP: inactive; GRK2 inh: inactive; Keap1 Nrf2 FP: inactive

What do the screens show for `Cc1ccc(NC(=O)c2sc3nc4c(c(-c5ccco5)c3c2N)CCC4)cc1`?
T cell HTS: inactive; MEX-5 binding: -55; EBV gp42 block: inactive; C-LANA FP: inactive; GRK2 inh: inactive; Keap1 Nrf2 FP: inactive

Results for O=C(CNC1CCCCCC1)Nc1ccc(S(=O)(=O)NC2CC2)cc1 ?
T cell HTS: inactive; MEX-5 binding: inactive; EBV gp42 block: inactive; C-LANA FP: inactive; GRK2 inh: inactive; Keap1 Nrf2 FP: inactive

What do the screens show for `CC(C(=O)OCC(=O)c1c(N)n(C)c(=O)n(C)c1=O)N1C(=O)c2ccccc2C1=O` (stereo unspecified)?
T cell HTS: inactive; MEX-5 binding: inactive; EBV gp42 block: inactive; C-LANA FP: inactive; GRK2 inh: inactive; Keap1 Nrf2 FP: inactive

How did COC(=O)c1sc2cc(C(F)(F)F)cnc2c1-c1ccccc1 do in these assays?
T cell HTS: inactive; MEX-5 binding: inactive; EBV gp42 block: inactive; C-LANA FP: inactive; GRK2 inh: inactive; Keap1 Nrf2 FP: inactive

Results for COc1cc(/C=N/NC(=O)c2ccc(Cn3cc([N+](=O)[O-])cn3)o2)cc(Br)c1O ?
T cell HTS: inactive; MEX-5 binding: inactive; EBV gp42 block: inactive; C-LANA FP: inactive; GRK2 inh: inactive; Keap1 Nrf2 FP: inactive

How did Cc1ccc(/C=C2\SC(=S)N(/N=C/c3cc([N+](=O)[O-])ccc3O)C2=O)o1 do in these assays?
T cell HTS: inactive; MEX-5 binding: inactive; EBV gp42 block: inactive; C-LANA FP: 74; GRK2 inh: inactive; Keap1 Nrf2 FP: inactive

How did COc1ccc(C2/C(=C(/O)c3ccc4c(c3)CC(C)O4)C(=O)C(=O)N2CCCN2CCOCC2)cc1OC (stereo unspecified) do in these assays?
T cell HTS: inactive; MEX-5 binding: inactive; C-LANA FP: inactive; GRK2 inh: inactive; Keap1 Nrf2 FP: inactive

Results for Cc1cccc(N=Nc2c(O)[nH]c3ccc(Br)cc23)c1 ?
T cell HTS: inactive; MEX-5 binding: -32.6; C-LANA FP: inactive; GRK2 inh: inactive

What do the screens show for `CN(C(=O)COC(=O)CSc1ccc(C(N)=O)cc1[N+](=O)[O-])C1CCS(=O)(=O)C1` (stereo unspecified)?
T cell HTS: inactive; MEX-5 binding: inactive; C-LANA FP: inactive; GRK2 inh: inactive; Keap1 Nrf2 FP: inactive

How did CCCN1CC=C2C(C#N)=C(N)C(C#N)(C#N)C(c3cccc(OC)c3OC)C2C1 (stereo unspecified) do in these assays?
T cell HTS: inactive; MEX-5 binding: -67; EBV gp42 block: 75; C-LANA FP: inactive; GRK2 inh: inactive; Keap1 Nrf2 FP: inactive

What do the screens show for `CC1=Nc2cccc3cccc(c23)N1C`?
T cell HTS: inactive; MEX-5 binding: -29; EBV gp42 block: inactive; C-LANA FP: inactive; GRK2 inh: inactive; Keap1 Nrf2 FP: inactive

Results for O=C(O)c1cc(-c2cccs2)[nH]n1 ?
T cell HTS: inactive; MEX-5 binding: inactive; EBV gp42 block: inactive; C-LANA FP: inactive; GRK2 inh: inactive; Keap1 Nrf2 FP: inactive

What do the screens show for `Cc1cc(Nc2ncc(Cl)cc2Cl)n(-c2ccccn2)n1`?
MEX-5 binding: inactive; EBV gp42 block: inactive; C-LANA FP: inactive; Keap1 Nrf2 FP: inactive

Results for CCC(NC(C)C)C(O)c1ccc(O)c(O)c1 (stereo unspecified) ?
T cell HTS: inactive; MEX-5 binding: -29; EBV gp42 block: inactive; C-LANA FP: inactive; GRK2 inh: inactive; Keap1 Nrf2 FP: inactive

What do the screens show for `CCc1nc(SCC(=O)NCCc2ccc(OC)c(OC)c2)c2c(=O)n(C)c(=O)n(C)c2n1`?
T cell HTS: inactive; MEX-5 binding: inactive; EBV gp42 block: inactive; C-LANA FP: inactive; GRK2 inh: inactive; Keap1 Nrf2 FP: inactive

Results for O=C(Cc1nnc(NC(=O)c2ccccc2)s1)N/N=C/c1ccco1 ?
T cell HTS: 0.0; MEX-5 binding: inactive; EBV gp42 block: inactive; C-LANA FP: inactive; GRK2 inh: inactive; Keap1 Nrf2 FP: inactive

Results for O=C1c2cccc3cccc(c23)C(=O)C1(O)O ?
T cell HTS: inactive; MEX-5 binding: -59; C-LANA FP: inactive; GRK2 inh: inactive; Keap1 Nrf2 FP: inactive

What do the screens show for `Cc1cc(C)c(NC(=O)NC2CCCCC2)c(C)c1`?
T cell HTS: inactive; MEX-5 binding: inactive; EBV gp42 block: inactive; C-LANA FP: inactive; GRK2 inh: inactive; Keap1 Nrf2 FP: inactive

What do the screens show for `CCOc1ccc(CC(=O)NNC(=S)NCCc2ccccc2)cc1`?
T cell HTS: inactive; MEX-5 binding: inactive; EBV gp42 block: inactive; C-LANA FP: inactive; GRK2 inh: inactive; Keap1 Nrf2 FP: inactive

Results for CCN1C(=O)/C(=C2/C=Cc3ccccc3N2C)OC1=S ?
T cell HTS: inactive; MEX-5 binding: -28.2; EBV gp42 block: inactive; C-LANA FP: inactive; GRK2 inh: inactive; Keap1 Nrf2 FP: inactive
